One molecule from ChEMBL document CHEMBL4765345, “Design, synthesis, and biological evaluation of dual targeting inhibitors of histone deacetylase 6/8 and bromodomain BRPF1” (Eur J Med Chem, 2020) can be followed below.

For one series, the target named is T1, Peregrin (Homo sapiens, UniProt P55201).
T1 sequence (P55201 whole entry): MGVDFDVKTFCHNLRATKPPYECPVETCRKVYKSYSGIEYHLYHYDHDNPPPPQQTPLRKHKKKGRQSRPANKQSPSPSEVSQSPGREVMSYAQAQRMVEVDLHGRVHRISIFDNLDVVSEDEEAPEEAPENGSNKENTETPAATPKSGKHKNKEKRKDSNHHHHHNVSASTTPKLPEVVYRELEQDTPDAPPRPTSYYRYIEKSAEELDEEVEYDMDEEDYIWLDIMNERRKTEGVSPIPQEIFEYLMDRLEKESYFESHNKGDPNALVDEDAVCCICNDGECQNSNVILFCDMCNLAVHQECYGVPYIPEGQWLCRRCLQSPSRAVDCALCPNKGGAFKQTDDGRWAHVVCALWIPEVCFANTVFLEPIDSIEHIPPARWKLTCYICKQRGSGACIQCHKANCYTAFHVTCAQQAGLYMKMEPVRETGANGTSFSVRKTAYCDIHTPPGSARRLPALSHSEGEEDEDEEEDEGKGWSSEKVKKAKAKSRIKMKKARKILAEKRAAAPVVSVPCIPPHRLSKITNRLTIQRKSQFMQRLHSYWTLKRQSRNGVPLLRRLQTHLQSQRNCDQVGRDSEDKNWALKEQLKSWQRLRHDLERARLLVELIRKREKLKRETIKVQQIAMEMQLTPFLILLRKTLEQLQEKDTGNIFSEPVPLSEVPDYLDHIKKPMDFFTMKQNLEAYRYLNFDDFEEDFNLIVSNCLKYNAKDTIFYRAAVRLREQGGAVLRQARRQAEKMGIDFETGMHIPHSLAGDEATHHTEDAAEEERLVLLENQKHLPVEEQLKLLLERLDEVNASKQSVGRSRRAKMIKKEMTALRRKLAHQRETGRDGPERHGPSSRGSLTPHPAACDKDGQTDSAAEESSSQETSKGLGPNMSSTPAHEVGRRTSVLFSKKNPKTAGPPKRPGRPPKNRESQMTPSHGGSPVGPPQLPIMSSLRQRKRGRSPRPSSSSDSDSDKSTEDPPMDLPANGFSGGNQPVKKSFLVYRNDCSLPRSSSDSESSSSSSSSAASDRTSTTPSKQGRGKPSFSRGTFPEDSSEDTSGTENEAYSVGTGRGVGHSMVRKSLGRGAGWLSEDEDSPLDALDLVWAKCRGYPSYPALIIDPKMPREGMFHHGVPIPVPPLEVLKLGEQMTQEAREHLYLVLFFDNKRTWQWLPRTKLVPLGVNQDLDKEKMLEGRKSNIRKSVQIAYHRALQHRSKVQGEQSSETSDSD
Nature of the series: Binding affinity to BRPF1 (unknown origin) by Isothermal titration calorimetry. Conditions: read-out: Kd. The method in brief: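 Isothermal titration calorimetry with recombinant BRPF1 (200–400 μM) in the injection syringe titrated into ligand (20–40 μM) in the sample cell. Kd was fitted from the titrations and reported with its P99 interval.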

The test system of a further series is HL-60. Briefly: Antiproliferative activity against human HL60 assessed as reduction in cell growth at 100 uM by CellTiter-non radioactive cell proliferation assay. In kind it is functional.
In series [1] the test system is THP-1. Nature of the series: Antiproliferative activity against human THP-1 assessed as reduction in cell growth at 4 uM by CellTiter-non radioactive cell proliferation assay. In kind it is functional.
The test system of a further series is HEK293. Nature of the series: Cytotoxicity against human HEK293 assessed as reduction in cell viability incubated for 24 hrs by AlamarBlue assay. In kind it is cell-based. Conditions: hek293, 24 h. In a few lines:
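HEK293 cells were grown at 37 °C under 5% CO2 in DMEM with 10% FCS and 5 mM glutamine and seeded at 1.5 x 10³ cells per well. Compound at 50 μM was added at once. After 24 h AlamarBlue was added for another 21 h, and fluorescence was read at Ex 560/Em 590 nm. Triplicates over three independent experiments.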

In series [2] the test system is THP-1. Briefly: Antiproliferative activity against human THP-1 assessed as reduction in cell growth at 20 uM by CellTiter-non radioactive cell proliferation assay. The format is functional.
Series [3] relates to THP-1. Nature of the series: Antiproliferative activity against human THP-1 assessed as reduction in cell growth at 100 uM by CellTiter-non radioactive cell proliferation assay. The format is functional.
The target of series [4] is T2, Protein deacetylase HDAC6 (Homo sapiens) (UniProt Q9UBN7).
T2 sequence (whole entry): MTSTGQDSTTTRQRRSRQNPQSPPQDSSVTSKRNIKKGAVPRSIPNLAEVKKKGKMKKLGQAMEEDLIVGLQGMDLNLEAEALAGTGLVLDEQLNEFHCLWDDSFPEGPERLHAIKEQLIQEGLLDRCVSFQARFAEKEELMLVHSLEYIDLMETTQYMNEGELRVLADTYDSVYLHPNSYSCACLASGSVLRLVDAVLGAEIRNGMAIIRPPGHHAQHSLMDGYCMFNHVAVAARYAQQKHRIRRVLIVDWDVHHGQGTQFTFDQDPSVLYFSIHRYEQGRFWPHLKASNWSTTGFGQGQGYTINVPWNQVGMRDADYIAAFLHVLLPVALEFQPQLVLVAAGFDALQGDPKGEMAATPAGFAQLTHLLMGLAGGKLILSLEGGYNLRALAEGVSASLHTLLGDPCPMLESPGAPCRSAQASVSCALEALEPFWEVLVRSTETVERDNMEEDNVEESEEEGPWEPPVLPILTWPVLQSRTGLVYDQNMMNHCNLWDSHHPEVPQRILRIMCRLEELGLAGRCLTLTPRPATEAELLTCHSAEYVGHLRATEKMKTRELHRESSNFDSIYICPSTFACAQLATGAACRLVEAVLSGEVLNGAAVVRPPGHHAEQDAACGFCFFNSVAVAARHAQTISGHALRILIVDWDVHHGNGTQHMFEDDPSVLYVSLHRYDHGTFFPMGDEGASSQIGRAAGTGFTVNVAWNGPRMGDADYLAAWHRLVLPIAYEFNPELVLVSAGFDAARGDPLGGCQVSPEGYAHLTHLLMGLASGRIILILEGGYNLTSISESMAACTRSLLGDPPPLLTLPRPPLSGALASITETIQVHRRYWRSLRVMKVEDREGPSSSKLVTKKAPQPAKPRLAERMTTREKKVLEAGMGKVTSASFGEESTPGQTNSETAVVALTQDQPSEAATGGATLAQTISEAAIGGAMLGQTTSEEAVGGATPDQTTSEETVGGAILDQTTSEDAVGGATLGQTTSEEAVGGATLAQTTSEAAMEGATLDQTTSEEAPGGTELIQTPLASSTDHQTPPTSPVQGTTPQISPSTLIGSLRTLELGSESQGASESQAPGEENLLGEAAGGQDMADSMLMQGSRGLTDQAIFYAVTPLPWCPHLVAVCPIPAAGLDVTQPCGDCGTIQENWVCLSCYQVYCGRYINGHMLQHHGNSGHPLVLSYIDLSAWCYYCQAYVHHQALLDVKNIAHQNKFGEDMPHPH
Briefly: Inhibition of recombinant human HDAC6 at 10 uM using Z-(Ac)Lys-AMC as substrate after 90 mins by fluorescence based micro plate assay. In a few lines:
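Recombinant human HDAC1 or HDAC6 incubated 90 min at 37 °C with 10.5 μM ZMAL (Z-(Ac)Lys-AMC) and increasing inhibitor concentrations, using a homogeneous fluorescence assay. Fluorescence read at Ex 390/Em 460 nm.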

In the case of `COc1ccc(C(=O)NO)cc1S(=O)(=O)Nc1ccc2c(c1)cc(C)c(=O)n2C`, the Kd on Peregrin came out at 67 nM. The inhibition at 100 µM came out at 39% in the series on HL-60 and 43% in the series on THP-1 [3]. Also, in the series with THP-1 [1], the inhibition at 4 µM was determined as 0%. Also, the Activity entry in the series with HEK293 was “Non-Toxic”. For the same molecule, the inhibition at 20 µM with THP-1 [2] came to 32%. Further, the inhibition in series [4] was 64%.
